{"data": "Results pooled from the literature", "target": "Fibroblast growth factor receptor 2 (FGFR2, Homo sapiens, UniProt P21802)"}
{"Structure (SMILES)": "C#Cc1n[nH]c2c(-c3cn([C@@H](C)c4ccccn4)c(=O)[nH]c3=O)cc(F)cc12", "test": "enzyme activity, inhibitor", "setting": "0.1 µM", "measurement": "inhibition", "result": "4.2%"}
{"Structure (SMILES)": "O=c1[nH]c2ccccc2n1C1CCN(Cc2ccc(-c3[nH]c4cc5ncnc5cc4nc3-c3ccccc3)cc2)CC1", "test": "cell-free assay", "setting": "0.5 µM", "measurement": "remaining signal", "result": "94.2%"}
{"Structure (SMILES)": "Cn1cncc1[C@](O)(COc1ccc(C#N)cc1-c1ccc(OC(F)(F)F)cc1)c1ccc(C#N)cc1", "test": "cell-free assay, competition with immobilised ligand", "setting": "1 µM", "measurement": "remaining binding", "result": "86%"}
{"Structure (SMILES)": "CC(C)(C)c1cc(C=C(C#N)C#N)cc(Br)c1O", "test": "enzyme activity, inhibitor", "setting": "0.5 µM", "measurement": "remaining activity", "result": "96.4%"}
{"Structure (SMILES)": "COc1ncccc1-c1cnn2ccc(N3CCN(C(=O)OC(C)C)CC3)nc12", "test": "binding, competition with immobilised ligand", "setting": "1 µM", "measurement": "remaining binding", "result": "82%"}
{"Structure (SMILES)": "Cn1cc(-c2cccc(N3CCc4c(sc5c4CC(C)(C)C5)C3=O)c2CO)cc(Nc2ccncn2)c1=O", "test": "enzyme activity, inhibitor", "setting": "1 µM", "measurement": "inhibition", "result": "14%"}
{"Structure (SMILES)": "COCc1c(-c2cc3cc(C)cc(OC)c3s2)c2c(N)ncnn2c1CN1CCNC(=O)C1", "test": "cell-free assay, competition with immobilised ligand", "setting": "1 µM", "measurement": "inhibition", "result": "99.8%"}
{"Structure (SMILES)": "N#CC1(c2ccccn2)CCN(Cc2cc(C(=O)O)c(=O)n3ccccc23)CC1", "test": "cell-free assay, competition with immobilised ligand", "setting": "1 µM", "measurement": "remaining binding", "result": "100%"}
{"Structure (SMILES)": "Cc1nn(C)cc1-c1nc2c(N3CCN(Cc4ccc(Cl)cc4)CC3)c(Cl)cnc2[nH]1", "test": "binding, competition with immobilised ligand", "setting": "1 µM", "measurement": "remaining binding", "result": "45%"}
{"Structure (SMILES)": "Cn1cc(-c2cc(F)cc(N3CCn4c(cc5c4CCCC5)C3=O)c2CO)cc(Nc2ccc(N3CCN(C4COC4)CC3)cn2)c1=O", "test": "enzyme activity, inhibitor", "setting": "0.1 µM", "measurement": "inhibition", "result": "15%"}
{"Structure (SMILES)": "C#Cc1n[nH]c2c(-c3cn([C@@H](C)c4ccccc4)c(=O)[nH]c3=O)cc(F)cc12", "test": "enzyme activity, inhibitor", "setting": "0.1 µM", "measurement": "inhibition", "result": "1.6%"}
{"Structure (SMILES)": "Nc1ncc(-c2nc(N3CCOCC3)nc(N3CCOCC3)n2)c(C(F)F)n1", "test": "cell-free assay, competition with immobilised ligand", "setting": "10 µM", "measurement": "remaining binding", "result": "90%"}
